The results in this text go back to ChEMBL document CHEMBL1145430, “Synthesis and simple 18F-labeling of 3-fluoro-5-(2-(2-(fluoromethyl)thiazol-4-yl)ethynyl)benzonitrile as a high affinity radioligand for imaging monkey brain metabotropic glutamate subtype-5 receptors with positron emission tomography” (J Med Chem, 2007).

For the test, the target named is Metabotropic glutamate receptor 5 (Rattus norvegicus, UniProt P31424). The test is described as follows: Displacement of […] from mGluR5 in rat brain membrane. Type of test: cell membranes. In a few lines:
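Competition binding against [³H]MPEPy in rat whole-brain membranes (minus cerebellum and brainstem), homogenized in 50 mM Tris-HCl/saline pH 7.5, pelleted at 39 800 g. Membranes 5 mg/800 µL final. Competitor from 10 mM ethanol stock, final 0.01 nM to 1 mM. Incubated 1 h at 22 °C, filtered on PEI-soaked GF/B, washed with cold saline, scintillation counted. Three determinations.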

Molecules are shown by their SMILES.

Sequence of Metabotropic glutamate receptor 5 (P31424 whole entry): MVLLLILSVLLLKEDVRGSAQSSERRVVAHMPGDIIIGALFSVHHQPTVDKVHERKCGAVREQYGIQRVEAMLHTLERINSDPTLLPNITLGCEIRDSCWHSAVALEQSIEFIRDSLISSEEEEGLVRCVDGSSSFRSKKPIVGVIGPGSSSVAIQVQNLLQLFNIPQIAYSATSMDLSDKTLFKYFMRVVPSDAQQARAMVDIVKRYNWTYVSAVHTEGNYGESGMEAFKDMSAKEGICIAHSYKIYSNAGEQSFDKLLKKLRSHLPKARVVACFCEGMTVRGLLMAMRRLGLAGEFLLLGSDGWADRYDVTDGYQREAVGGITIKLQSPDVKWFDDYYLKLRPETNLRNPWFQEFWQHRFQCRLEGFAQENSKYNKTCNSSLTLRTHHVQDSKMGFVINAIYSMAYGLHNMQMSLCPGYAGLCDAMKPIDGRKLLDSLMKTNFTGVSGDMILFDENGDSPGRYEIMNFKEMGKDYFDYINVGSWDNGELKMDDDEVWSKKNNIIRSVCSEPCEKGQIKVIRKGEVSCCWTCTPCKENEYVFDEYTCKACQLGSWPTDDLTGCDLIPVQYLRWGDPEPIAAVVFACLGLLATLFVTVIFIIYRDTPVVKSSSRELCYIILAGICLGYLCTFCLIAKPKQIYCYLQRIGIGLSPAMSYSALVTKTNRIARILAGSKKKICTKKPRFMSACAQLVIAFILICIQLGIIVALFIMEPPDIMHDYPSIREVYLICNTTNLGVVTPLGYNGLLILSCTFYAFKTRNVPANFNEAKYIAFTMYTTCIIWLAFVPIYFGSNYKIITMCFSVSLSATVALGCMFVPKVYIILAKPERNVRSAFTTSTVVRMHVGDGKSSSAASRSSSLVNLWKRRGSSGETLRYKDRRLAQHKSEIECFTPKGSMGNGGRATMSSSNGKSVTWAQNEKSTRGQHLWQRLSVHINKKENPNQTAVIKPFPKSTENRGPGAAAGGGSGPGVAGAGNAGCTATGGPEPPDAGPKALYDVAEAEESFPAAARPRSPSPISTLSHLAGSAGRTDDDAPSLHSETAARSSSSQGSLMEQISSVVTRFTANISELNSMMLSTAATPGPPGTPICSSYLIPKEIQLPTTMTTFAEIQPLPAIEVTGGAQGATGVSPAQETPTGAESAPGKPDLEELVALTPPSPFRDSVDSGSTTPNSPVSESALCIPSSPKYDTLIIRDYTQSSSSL

In the case of `COc1cccc(C#Cc2csc(CF)n2)c1`, the IC50 (usually the point on the concentration scale where inhibition reaches its midpoint) amounted to 520 pM.

`N#Cc1cncc(C#Cc2csc(CF)n2)c1` registered an IC50 of 230 pM. Compound `FCc1nc(C#Cc2cccc(F)c2)cs1` returned an IC50 of 480 pM.
